Results taken from ChEMBL document CHEMBL1800054, “Thiazolides as novel antiviral agents. 1. Inhibition of hepatitis B virus replication” (J Med Chem, 2011).
pEC50: −log10 of the molar value.

Assays:
[1] = Cytotoxicity against human HepG2(2.2.15) cells after 24 hrs by neutral red dye uptake assay; format: cell-based; settings: for CC50: hepg2 2.2.15, 24 h; for CC50 at 24 h: HepG2(2.2.15) cells
Summary of the method: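 Confluent chronically HBV-producing 2.2.15 cultures given nine consecutive daily doses of compound; neutral red dye uptake read 24 hr after the last dose.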

[2] = system: Hepatitis B virus; experiment: Antiviral activity against Hepatitis B virus infected in human HepG2(2.2.15) cells assessed as decrease in extracellular viral DNA measured 24 hrs after last dose; format: functional, organism-based; settings: HepG2 2.2.15, 24 h
Summary of the method: (§1)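 Confluent 2.2.15 cells (HepG2 line chronically producing HBV) in 96-well culture; nine consecutive daily doses of compound. HBV DNA (extracellular virion or intracellular replication intermediates) quantified by blot hybridization 24 hr after the last dose. Cytotoxicity measured by neutral red uptake 24 hr after the last dose.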

[3] = system: Hepatitis B virus; experiment: Antiviral activity against Hepatitis B virus infected in human HepG2(2.2.15) cells assessed as decrease in intracellular viral DNA measured 24 hrs after last dose; format: functional, organism-based; settings: HepG2 2.2.15, 24 h; summary of the method: as §1
[4] = Selectivity index, ratio CC50 for human HepG2(2.2.15) cells to EC90 for decrease in extracellular viral DNA in Hepatitis B virus infected human HepG2(2.2.15) cells; format: toxicity; settings: read-out: Selectivity Index
Summary of the method: (§2)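 Ratio of CC50 to EC90 in confluent 2.2.15 cells treated with nine consecutive daily doses. Both read 24 hr after the last dose. CC50 = concentration halving neutral red uptake versus untreated cultures. EC values were run in triplicate.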

[5] = Selectivity index, ratio CC50 for human HepG2(2.2.15) cells to EC90 for decrease in intracellular viral DNA in Hepatitis B virus infected human HepG2(2.2.15) cells; format: toxicity, cell-based; settings: read-out: Selectivity Index; summary of the method: as §2
[6] = Inhibition of CYP450; format: ADME
Summary of the method: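 Screened for inhibition against a panel of 14 CYP isozymes.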

[7] = Metabolic stability in human liver microsomes assessed as compound remaining after 60 mins; format: ADME, Microsome; settings: read-out: Stability
Summary of the method: (§3)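 Incubated 60 minutes with human liver microsomes or S9 fraction; read-out is percent of parent compound remaining.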

[8] = system: Plasma; experiment: Metabolic stability in human plasma after 1 hr; format: ADME, cell-free
Summary of the method: (§4)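 Incubated 1 hour in human whole blood or plasma, then stability assessed.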

[9] = Metabolic stability in human liver S9 fraction assessed as compound remaining after 60 mins; format: ADME, subcellular; settings: read-out: Stability; summary of the method: as §3
[10] = system: Blood; experiment: Metabolic stability in human blood after 1 hr; format: ADME, tissue-based; summary of the method: as §4
[11] = Protein binding in plasma; format: ADME, cell-free; settings: read-out: PPB
[12] = system: Plasma; experiment: Metabolic stability in human plasma assessed as plasma esterase-induced compound deacetylation; format: ADME, cell-free
[13] = system: Plasma; experiment: Protein binding in human plasma; format: ADME, cell-free

Row | Structure (SMILES) | CC50 [1] [µM] | pEC50 [2] | EC90 [2] [µM] | CC50 at 24 h [1] [µM] | pEC50 [3] | selectivity ratio [4] | EC90 [3] [µM] | selectivity ratio [5] | also measured
1 | O=C(Nc1nccs1)c1ccccc1O | 16 | < 5.00 | > 10 |  |  |  |  |  | 
2 | CS(=O)(=O)c1cnc(NC(=O)c2ccccc2O)s1 |  | < 5.00 | > 10 | > 100 | < 5.00 |  |  |  | 
3 | O=C(Nc1ncc(Cl)s1)c1ccccc1O | 38 | 6.48 | 0.89 |  | 6.00 | 43 | 2.9 | 13 | 
4 | Cc1ccc(O)c(C(=O)Nc2ncc(Cl)s2)c1 |  | 6.48 | 0.83 | 100 | 6.05 | > 120 | 2 | > 51 | inhibition (INH) [6]: Not Active; remaining at 1 h [7]: 16%; Stability [8]: Stable; remaining at 1 h [9]: 6%; Stability [10]: Stable; fraction unbound [11]: < 0.01
5 | Cc1cccc(C(=O)Nc2ncc(Cl)s2)c1O | 100 | < 5.00 | > 10 |  | < 5.00 |  | > 10 |  | 
6 | Cc1ccc(C(=O)Nc2ncc(Cl)s2)c(O)c1 |  | 6.00 | 3.3 | 100 | 5.57 | > 30 | 6.3 | > 16 | 
7 | Cc1cccc(C(=O)Nc2ncc(Br)s2)c1O |  | 5.46 | 9 | > 100 | 5.12 | > 11 | 22 | > 4.5 | 
8 | O=C(Nc1ncc(Br)s1)c1ccccc1O |  | 5.92 | 4 | > 100 | 5.54 | > 25 | 8.7 | > 12 | 
9 | O=C(Nc1ncc(F)s1)c1ccccc1O | 51 | 5.51 | 12 |  |  | 4.3 |  |  | 
10 | O=C(Nc1ncc(Br)s1)c1cccc(Cl)c1O | 30 | 6.49 | 2 |  | 6.23 | 15 | 3.9 | 7.7 | 
11 | O=C(Nc1ncc(Br)s1)c1ccc(F)cc1O | 12 | 5.68 | 5.6 |  |  | 2.1 |  |  | 
12 | O=C(Nc1ncc(Br)s1)c1cc(Cl)ccc1O | 45 | 6.68 | 1.1 |  | 5.46 | 41 | 11 | 4.1 | 
13 | O=C(Nc1ncc(-c2ccc(Cl)cc2)s1)c1ccccc1O |  | < 5.00 | > 10 | > 100 | < 5.00 |  | > 10 |  | 
14 | Cc1cccc(C(=O)Nc2nc(-c3ccccc3)cs2)c1O |  | 6.66 | 0.73 | > 100 | 5.11 | > 137 | 30 | 3.3 | 
15 | O=C(Nc1nc(-c2ccccc2)cs1)c1cccc(Cl)c1O |  | 6.82 | 0.6 | > 100 |  | > 166 |  |  | 
16 | CC(=O)Nc1cnc(NC(=O)c2ccccc2O)s1 |  | < 5.00 | > 10 | > 100 | < 5.00 |  | > 10 |  | 
17 | CS(=O)(=O)c1csc(NC(=O)c2ccccc2O)n1 |  | < 5.00 | > 10 | > 100 |  |  |  |  | 

Row | Structure (SMILES) | CC50 [1] [µM] | pEC50 [2] | EC90 [2] [µM] | CC50 at 24 h [1] [µM] | pEC50 [3] | selectivity ratio [4] | EC90 [3] [µM] | selectivity ratio [5] | also measured
18 | N#Cc1cnc(NC(=O)c2ccccc2O)s1 |  | 5.49 | 9.4 | > 100 | 5.26 | > 11 | 14 | > 7.1 | 
19 | COC(=O)c1cnc(NC(=O)c2ccccc2O)s1 | 15 | < 5.00 | > 10 |  |  |  |  |  | 
20 | O=C(Nc1ncc(C(F)(F)F)s1)c1ccccc1O |  | 5.42 | 11 | > 100 | 5.04 | > 9.1 | 27 | > 3.7 | 
21 | CCOC(=O)Oc1ccccc1C(=O)Nc1ncc([N+](=O)[O-])s1 | 9.9 | 6.68 | 0.69 |  | 6.27 | 13 | 1.8 | 5.5 | 
22 | CC(C)c1cnc(NC(=O)c2ccccc2O)s1 |  | < 5.00 | > 10 | > 100 | < 5.00 |  | > 10 |  | 
23 | CC(=O)Oc1ccccc1C(=O)Nc1ccc(Br)cc1 |  | 6.12 | 3 | > 100 | 5.68 | > 33 | 6.8 | > 15 | 
24 | Cc1cc([N+](=O)[O-])c(Cl)cc1NC(=O)c1ccccc1O | 89 | 6.55 | 0.73 |  | 6.18 | 122 | 1.7 | 52 | 
25 | CC(=O)Oc1ccccc1C(=O)Nc1cc(C(F)(F)F)cc(C(F)(F)F)c1 |  | 5.42 | 14 | > 100 |  | > 7.1 |  |  | 
26 | CC(=O)Oc1ccccc1C(=O)Nc1ccc(I)cc1 |  | 6.70 | 1.2 | > 100 | 6.14 | > 83 | 3.3 | > 30 | 
27 | O=C(Nc1ccc([N+](=O)[O-])cc1)c1ccccc1O |  | < 5.00 | > 10 | > 100 |  |  |  |  | 
28 | CC(=O)Oc1ccccc1C(=O)Nc1ccc(Cl)cc1 |  | 5.46 | 9.7 | > 100 |  | 11 |  |  | 
29 | O=C(Nc1ccc(Cl)cc1)c1ccccc1O |  | < 5.00 | > 10 | > 100 |  |  |  |  | 
30 | O=C(Nc1cc(C(F)(F)F)ccc1Cl)c1ccccc1O |  | 5.43 | 13 | > 100 |  |  |  |  | 
31 | O=C(Nc1nc(-c2ccccc2)cs1)c1ccccc1O | 22 | 5.25 | 21 |  |  | 1 |  |  | 
32 | O=C(Nc1ccc([N+](=O)[O-])cc1Cl)c1cc(Cl)ccc1O [NICLOSAMIDE] |  |  | > 10 | > 100 |  |  |  |  | 
33 | CC(=O)Oc1ccccc1C(=O)Nc1ncc([N+](=O)[O-])s1 [NITAZOXANIDE] |  | 6.92 |  | > 100 | 6.23 |  |  |  | t1/2 [12]: 6 min; PPB [13]: > 95%
34 | O=C(Nc1ncc([N+](=O)[O-])s1)c1ccccc1O [TIZOXANIDE] |  | 6.82 | 0.58 | > 100 | 6.34 | > 172 | 1.2 | > 83 | PPB [13]: > 95%
